The text below walks through data of ChEMBL document CHEMBL4339229, “Chalcones and Chalcone-mimetic Derivatives as Notch Inhibitors in a Model of T-cell Acute Lymphoblastic Leukemia” (ACS Med Chem Lett, 2019).

A word on the IC50: it is the concentration that inhibits the measured activity by half.

In assay [1] the test system is KOPTK1. As to the kind of experiment: Antiproliferative activity against human KOPTK1 cells harboring activating Notch1 gene mutations assessed as reduction in cell viability incubated for 36 hrs by MTS assay. The format is functional, cell-based. Conditions: KOPTK1, 36 h. Summed up:
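Dose–response MTS proliferation assay in KOPTK1 cells at 0, 0.5, 1, 2.5, 5, 10, 20 and 50 μM for 36 h; IC50 taken as half-maximal growth-inhibitory concentration; three independent experiments in triplicate, mean ± SD.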

In assay [2] the target is Neurogenic locus notch homolog protein 1 (Homo sapiens) (UniProt P46531). As to the kind of experiment: Inhibition of NOTCH1 signalling in human KOPTK1 cells harboring activating Notch1 gene mutations assessed as reduction in N1Val protein expression at 2.5 uM incubated for 36 hrs by Western blot analysis. The format is cell-based. In a few lines:
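KOPTK1 cells exposed 36 h to 2.5 μM compound or DMSO; endogenous activated Notch1 intracellular domain (N1Val) detected by Western blot with β-actin loading control; relative levels quantified by optical densitometry versus DMSO.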

Assay [3] shares this target. The assay is described as follows: Inhibition of NOTCH1 signalling in human KOPTK1 cells harboring activating Notch1 gene mutations assessed as reduction in DELTEX1 mRNA expression at 2.5 uM incubated for 36 hrs by RT-PCR analysis. It counts as cell-based. In a few lines:
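DELTEX1 (DTX1) relative gene expression measured in KOPTK1 cells after 36 h with 2.5 μM compound or DMSO vehicle; three independent experiments in triplicate, mean ± SEM.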

Assay [4] deals with KOPTK1. As to the kind of experiment: Antiproliferative activity against human KOPTK1 cells harboring activating Notch1 gene mutations assessed as reduction in cell viability at 2.5 uM incubated for 36 hrs by MTS assay. The format is functional. Summed up: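 Single-point MTS viability screen in KOPTK1 T-ALL cells: 2.5 μM compound or DMSO vehicle for 36 h; viability expressed relative to DMSO; 30% viability decrease used as screening threshold; two independent experiments in triplicate, mean ± SEM.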
(Tetrazolium assays rely on reduction of a dye to a coloured formazan, in cell work by metabolically active cells.)

The subject of assay [5] is KOPTK1. As to the kind of experiment: Induction of cell death in human KOPTK1 cells harboring activating Notch1 gene mutations assessed as increase in cleaved PARP protein expression at 2.5 uM incubated for 36 hrs by Western blot analysis. The format is functional, cell-based. In a few lines:
(§1)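 Western blot of KOPTK1 lysates probed for p27kip, full-length and cleaved PARP, β-actin as loading control.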
On the technique in general: In western blotting, separated proteins are transferred to a membrane and probed.

In assay [6] the test system is KOPTK1. The assay is described as follows: Induction of cell death in human KOPTK1 cells harboring activating Notch1 gene mutations assessed as increase in p27kip protein expression at 2.5 uM incubated for 36 hrs by Western blot analysis. The format is functional, cell-based. Summed up: as §1
In a further assay the test system is HaCaT. The assay is described as follows: Antiproliferative activity against immortalized human HaCaT cells assessed as reduction in cell viability at 2.5 uM incubated for 36 hrs by MTS assay. The format is functional, cell-based.
The next assay deals with Jurkat. The assay is described as follows: Antiproliferative activity against human Jurkat cells assessed as reduction in cell viability at 2.5 uM incubated for 36 hrs by MTS assay. It counts as functional, cell-based.

The structures appear in SMILES notation. Activity calls are given as the source filed them.

Chain of Neurogenic locus notch homolog protein 1 (Homo sapiens) (P46531 whole entry, the tested form may be a part): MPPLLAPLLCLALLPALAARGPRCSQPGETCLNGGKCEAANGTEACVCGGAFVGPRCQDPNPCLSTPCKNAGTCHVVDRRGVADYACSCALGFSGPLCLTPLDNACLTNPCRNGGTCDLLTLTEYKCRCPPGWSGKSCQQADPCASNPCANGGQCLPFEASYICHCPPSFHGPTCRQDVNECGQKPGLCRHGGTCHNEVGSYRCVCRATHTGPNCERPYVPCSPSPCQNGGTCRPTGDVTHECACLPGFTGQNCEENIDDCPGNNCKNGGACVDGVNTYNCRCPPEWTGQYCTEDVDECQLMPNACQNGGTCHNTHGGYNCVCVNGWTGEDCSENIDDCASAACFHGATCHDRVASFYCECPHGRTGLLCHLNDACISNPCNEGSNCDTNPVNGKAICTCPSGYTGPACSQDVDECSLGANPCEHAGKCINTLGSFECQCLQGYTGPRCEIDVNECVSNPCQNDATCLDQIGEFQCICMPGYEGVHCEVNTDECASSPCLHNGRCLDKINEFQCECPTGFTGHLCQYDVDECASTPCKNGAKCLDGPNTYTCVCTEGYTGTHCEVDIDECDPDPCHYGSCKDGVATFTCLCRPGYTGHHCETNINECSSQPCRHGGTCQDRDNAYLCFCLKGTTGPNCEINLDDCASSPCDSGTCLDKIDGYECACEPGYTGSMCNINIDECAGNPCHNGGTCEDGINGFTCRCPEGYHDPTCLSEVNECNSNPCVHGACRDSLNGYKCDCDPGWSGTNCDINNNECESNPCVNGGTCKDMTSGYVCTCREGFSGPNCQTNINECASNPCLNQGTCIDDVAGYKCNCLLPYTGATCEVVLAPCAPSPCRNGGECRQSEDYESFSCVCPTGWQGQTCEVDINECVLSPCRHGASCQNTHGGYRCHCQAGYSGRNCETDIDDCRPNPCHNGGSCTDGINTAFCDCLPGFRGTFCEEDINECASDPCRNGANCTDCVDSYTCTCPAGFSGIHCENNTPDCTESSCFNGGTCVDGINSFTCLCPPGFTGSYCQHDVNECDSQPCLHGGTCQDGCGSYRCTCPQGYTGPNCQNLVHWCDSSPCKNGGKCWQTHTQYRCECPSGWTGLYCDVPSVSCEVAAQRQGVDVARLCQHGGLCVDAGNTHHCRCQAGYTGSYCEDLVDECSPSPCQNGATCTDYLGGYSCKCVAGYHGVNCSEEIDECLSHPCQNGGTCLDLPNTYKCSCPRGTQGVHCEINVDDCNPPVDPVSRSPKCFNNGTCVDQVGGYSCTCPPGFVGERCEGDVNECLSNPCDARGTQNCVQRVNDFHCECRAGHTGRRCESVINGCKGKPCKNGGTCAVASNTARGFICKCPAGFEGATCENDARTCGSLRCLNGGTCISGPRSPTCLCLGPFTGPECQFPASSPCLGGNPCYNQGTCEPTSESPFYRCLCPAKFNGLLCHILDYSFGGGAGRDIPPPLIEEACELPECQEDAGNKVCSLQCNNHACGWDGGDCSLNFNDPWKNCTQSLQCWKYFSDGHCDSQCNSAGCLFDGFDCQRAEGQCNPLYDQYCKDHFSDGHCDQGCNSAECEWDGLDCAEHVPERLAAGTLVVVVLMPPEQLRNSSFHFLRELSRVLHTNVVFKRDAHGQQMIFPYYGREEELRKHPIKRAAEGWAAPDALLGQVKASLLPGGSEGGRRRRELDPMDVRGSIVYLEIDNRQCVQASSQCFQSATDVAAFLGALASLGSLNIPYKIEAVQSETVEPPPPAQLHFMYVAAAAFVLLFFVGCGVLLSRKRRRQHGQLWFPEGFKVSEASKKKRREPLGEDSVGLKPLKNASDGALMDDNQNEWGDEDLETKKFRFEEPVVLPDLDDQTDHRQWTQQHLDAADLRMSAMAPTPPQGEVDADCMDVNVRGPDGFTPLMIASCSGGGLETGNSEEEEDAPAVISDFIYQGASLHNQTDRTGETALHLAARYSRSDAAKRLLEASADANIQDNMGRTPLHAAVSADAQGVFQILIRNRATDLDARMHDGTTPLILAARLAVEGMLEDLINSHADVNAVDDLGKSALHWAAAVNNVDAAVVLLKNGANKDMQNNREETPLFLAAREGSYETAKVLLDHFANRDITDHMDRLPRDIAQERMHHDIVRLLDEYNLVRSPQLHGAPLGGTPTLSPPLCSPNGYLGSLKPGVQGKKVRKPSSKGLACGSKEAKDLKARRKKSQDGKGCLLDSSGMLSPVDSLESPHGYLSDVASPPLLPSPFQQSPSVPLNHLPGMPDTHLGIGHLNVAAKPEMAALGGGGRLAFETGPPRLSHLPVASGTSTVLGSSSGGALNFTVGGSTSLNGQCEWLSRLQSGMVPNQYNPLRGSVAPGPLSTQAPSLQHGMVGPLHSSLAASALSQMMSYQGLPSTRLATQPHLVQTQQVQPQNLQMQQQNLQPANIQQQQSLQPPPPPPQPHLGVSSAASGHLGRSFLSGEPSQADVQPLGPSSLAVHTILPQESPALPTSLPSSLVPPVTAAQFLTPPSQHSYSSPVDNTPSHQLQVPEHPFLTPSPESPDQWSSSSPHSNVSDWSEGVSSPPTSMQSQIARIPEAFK

For `COc1ccc(C(=O)/C=C/c2ccc(O)cc2)c(O)c1`, in the assay with KOPTK1 [1], the IC50 came out at 1.91 µM. Besides, the inhibition result in assay [2] and in assay [3] was “Active” throughout. Moreover, the Activity entry in the assay with KOPTK1 [4] is given as “>=30%”.
With `COc1ccc(C(=O)/C=C/c2ccc(O)c(C)c2)c(O)c1`, the outcome with KOPTK1 [5] and with KOPTK1 [6] was Active. The inhibition entry in assay [2] and in assay [3] was “Active” each time. Further, the Activity entry in the assay on KOPTK1 [4] was “>=30%”.
In the case of `Cc1ccc(C(=O)/C=C/c2ccc(O)cc2)cc1`, in the assay with KOPTK1 [5], the outcome was inactive. Further, in the assay with KOPTK1 [1], the concentration for half-maximal inhibition (IC50) worked out at 3.83 µM. Besides, the inhibition entry in assay [2] and in assay [3] was “Active” in each case. Moreover, the outcome in the assay with KOPTK1 [6] was Active. For the same compound, the Activity entry in the assay with KOPTK1 [4] is given as “>=30%”.
As to `COc1ccc(C(=O)C2CCc3cc(O)ccc3C2)c(O)c1` (racemic), the outcome with KOPTK1 [5] was inactive. Besides, the IC50 in the assay with KOPTK1 [1] was 2.46 µM. Further, the inhibition entry in assay [2] and in assay [3] was “Active” in each case. In the assay with KOPTK1 [6], the outcome was Active. In the assay with KOPTK1 [4], the Activity entry is listed as “>=30%”.
`COc1ccc2c(c1)CCC(C(=O)c1ccc(OC)cc1OC)C2` (racemic): the result with KOPTK1 [5], in the assay on HaCaT and in the assay on Jurkat was Active. The IC50 in the assay with KOPTK1 [1] was 1.37 µM. Besides, the inhibition result in assay [2] and in assay [3] was “Active” in each case. In addition, the result in the assay with KOPTK1 [6] was inactive. For the same compound, the Activity entry in the assay on KOPTK1 [4] is “>=30%”.
With `COc1ccc2c(c1)CC(C(=O)c1ccc(OC)cc1OC)CC2` (racemic), the result with KOPTK1 [5], in the assay on HaCaT and in the assay on Jurkat was Active. Besides, in the assay with KOPTK1 [1], the IC50 is 0.72 µM. Moreover, the inhibition entry in assay [2] and in assay [3] was “Active” throughout. The result in the assay with KOPTK1 [6] was inactive. Further, the Activity result in the assay with KOPTK1 [4] was “>=30%”.
